# Active and inactive are the calls of the source. The calls are words filed in the database; no cut-off is given here.
# Experiments:
# [1] = tested on: Mus musculus; assay: Anticonvulsant activity against metrazole-induced seizures in Albino mouse at 100 mg/kg, ip after 4 hrs by scMet assay; assay type: functional, organism-based; parameters: dose 100 mg/kg
# How it was run: (§1)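 Phase I protocol of the NINCDS antiepileptic drug development programme in albino mice, covering MES, subcutaneous pentylenetetrazole (metrazol) and rotarod neurotoxicity. Doses were 30, 100 and 300 mg/kg, read at 1/2 h and 4 h. One animal per dose and time point, scored as 0/1 (no activity) or 1/1 (noticeable activity).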
# [2] = tested on: Mus musculus; assay: Anticonvulsant activity in Albino mouse at 30 mg/kg, ip after 4 hrs by MES test; assay type: functional, organism-based; parameters: dose 30 mg/kg; how it was run: as §1
# [3] = tested on: Mus musculus; assay: Anticonvulsant activity in Albino mouse by MES test at 30mg/kg, ip after 30 mins; assay type: functional, organism-based; how it was run: as §1
# [4] = tested on: Mus musculus; assay: Antidepressant activity in Albino mouse assessed as duration of immobility at 10 mg/kg, ip by forced-swimming test; assay type: functional; details: route intraperitoneal
# How it was run: (§2)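 Porsolt forced-swim test in albino mice. Drug given ip at 0.5 ml/20 g body weight, 1 h before testing. Controls received 1% aqueous Tween 80. Each mouse was placed singly in a water-filled Plexiglas cylinder for 6 min. Immobility (floating upright with only slight movements to stay afloat) was timed over the last 4 min.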
# [5] = tested on: Mus musculus; assay: Anticonvulsant activity in Albino mouse at 100 mg/kg, ip after 4 hrs by MES test; assay type: functional, organism-based; parameters: dose 100 mg/kg; how it was run: as §1
# [6] = tested on: Mus musculus; assay: Neurotoxicity in Albino mouse at 300 mg/kg, ip after 4 hrs by RotaRod test; assay type: toxicity, organism-based; parameters: dose 300 mg/kg, route intraperitoneal; details: in vivo; how it was run: as §1
# [7] = tested on: Mus musculus; assay: Neurotoxicity in Albino mouse at 100 mg/kg, ip after 4 hrs by RotaRod test; assay type: toxicity, organism-based; parameters: dose 100 mg/kg, route intraperitoneal; details: in vivo; how it was run: as §1
# [8] = tested on: Mus musculus; assay: Neurotoxicity in Albino mouse at 100 mg/kg, ip after 30 mins by RotaRod test; assay type: toxicity, organism-based; parameters: dose 100 mg/kg, route intraperitoneal; details: in vivo, 0.5 h; how it was run: as §1
# [9] = tested on: Mus musculus; assay: Anticonvulsant activity in Albino mouse by MES test at 300 mg/kg, ip after 30 mins; assay type: functional, organism-based; parameters: dose 300 mg/kg; how it was run: as §1
# [10] = tested on: Mus musculus; assay: Anticonvulsant activity against metrazole-induced seizures in Albino mouse at 300 mg/kg, ip after 4 hrs by scMet assay; assay type: functional, organism-based; parameters: dose 300 mg/kg; how it was run: as §1
# [11] = tested on: Mus musculus; assay: Anticonvulsant activity in Albino mouse by MES test at 100 mg/kg, ip after 30 mins; assay type: functional, organism-based; parameters: dose 100 mg/kg; how it was run: as §1
# [12] = tested on: Mus musculus; assay: Anticonvulsant activity against metrazole-induced seizures in Albino mouse at 300 mg/kg, ip after 30 mins by scMet assay; assay type: functional, organism-based; parameters: dose 300 mg/kg; how it was run: as §1
# [13] = tested on: Mus musculus; assay: Anticonvulsant activity against metrazole-induced seizures in Albino mouse at 30 mg/kg, ip after 30 mins by scMet assay; assay type: functional, organism-based; parameters: dose 30 mg/kg; how it was run: as §1
# [14] = tested on: Mus musculus; assay: Neurotoxicity in Albino mouse at 30 mg/kg, ip after 4 hrs by RotaRod test; assay type: toxicity, organism-based; parameters: dose 30 mg/kg, route intraperitoneal; details: in vivo; how it was run: as §1
# [15] = tested on: Mus musculus; assay: Neurotoxicity in Albino mouse at 30 mg/kg, ip after 30 mins by RotaRod test; assay type: toxicity, organism-based; parameters: dose 30 mg/kg, route intraperitoneal; details: in vivo, 0.5 h; how it was run: as §1
# [16] = tested on: Mus musculus; assay: Antidepressant activity in Albino mouse assessed as duration of immobility at 10 mg/kg, ip by forced-swimming test relative to control; assay type: functional; details: route intraperitoneal; how it was run: as §2
# [17] = tested on: Mus musculus; assay: Anticonvulsant activity against metrazole-induced seizures in Albino mouse at 100 mg/kg, ip after 30 mins by scMet assay; assay type: functional, organism-based; parameters: dose 100 mg/kg; how it was run: as §1
# [18] = tested on: Mus musculus; assay: Neurotoxicity in Albino mouse at 300 mg/kg, ip after 30 mins by RotaRod test; assay type: toxicity, organism-based; parameters: dose 300 mg/kg, route intraperitoneal; details: in vivo, 0.5 h; how it was run: as §1
# [19] = tested on: Mus musculus; assay: Anticonvulsant activity in Albino mouse at 300 mg/kg, ip after 4 hrs by MES test; assay type: functional, organism-based; parameters: dose 300 mg/kg; how it was run: as §1
# [20] = tested on: Mus musculus; assay: Anticonvulsant activity against metrazole-induced seizures in Albino mouse at 30 mg/kg, ip after 4 hrs by scMet; assay type: functional, organism-based; parameters: dose 30 mg/kg; how it was run: as §1
Compound,Activity [1],Activity [2],Activity [3],Activity [4] [s],Activity [5],Activity [6],Activity [7],Activity [8],Activity [9],Activity [10],Activity [11],Activity [12],Activity [13],Activity [14],Activity [15],Activity [16] [%],Activity [17],Activity [18],Activity [19],Activity [20]
S=C(Nc1ccccc1)N1N=C(c2ccco2)CC1c1ccccc1 (stereo not given),inactive,inactive,inactive,184,inactive,Not Active,Not Active,Not Active,inactive,inactive,inactive,inactive,inactive,Not Active,Not Active,-12.38,inactive,Not Active,Active,inactive
NC(=S)N1N=C(c2ccco2)CC1c1ccccc1 (stereo not given),inactive,inactive,inactive,202,inactive,Not Active,Not Active,Not Active,inactive,inactive,inactive,inactive,inactive,Not Active,Not Active,3.81,inactive,Not Active,inactive,inactive
NC(=S)N1N=C(c2ccco2)CC1c1ccco1 (stereo not given),inactive,inactive,inactive,182,inactive,Not Active,Not Active,Not Active,inactive,inactive,inactive,Active,Active,Not Active,Not Active,-13.33,Active,Not Active,Active,inactive
CCNC(=S)N1N=C(c2ccco2)CC1c1ccco1 (stereo not given),inactive,inactive,inactive,211,inactive,Not Active,Not Active,Not Active,inactive,Active,inactive,Active,Active,Not Active,Not Active,0.48,Active,Not Active,inactive,inactive
C=CCNC(=S)N1N=C(c2ccco2)CC1c1ccccc1 (stereo not given),inactive,inactive,inactive,190,inactive,Not Active,Not Active,Not Active,Active,inactive,Active,inactive,inactive,Not Active,Not Active,-9.52,inactive,Not Active,inactive,inactive
CNC(=S)N1N=C(c2ccco2)CC1c1ccco1 (stereo not given),Active,Active,inactive,186,Active,Not Active,Not Active,Not Active,inactive,Active,inactive,inactive,inactive,Not Active,Not Active,-11.42,inactive,Not Active,Active,inactive

# — ChEMBL document CHEMBL1143773, “Synthesis and studies on antidepressant and anticonvulsant activities of some 3-(2-furyl)-pyrazoline derivatives” (Eur J Med Chem, 2007)
